In ChEMBL document CHEMBL5104115, “Design, synthesis of novel triptolide-glucose conjugates targeting glucose Transporter-1 and their selective antitumor effect” (Eur J Med Chem, 2022):
Calls of active or inactive are those of the source. The rule behind the calls is not given here.

Key:
[1] = Octanol-water partition coefficient, logD of the compound in PBS at pH 7.4 by liquid chromatography based mass spectrometric analysis; assay type: physicochemical
In short: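 Shake-flask method: 3.0 mg compound dissolved in PBS-saturated n-octanol and rotated 24 h at room temperature. The octanol phase was then mixed with octanol-saturated PBS, rotated another 24 h and centrifuged. Both phases quantified by LC-MS against a standard curve, and log P = log(C octanol/C water).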

SW-620 = assay: Cytotoxicity against human SW-620 cells incubated for 72 hrs by MTT assay; assay type: functional, cell-based; conditions: SW-620, 72 h
In short: (§1)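 Cells seeded at 4000/well, incubated overnight, then exposed to a range of concentrations, or DMSO vehicle, for 72 h. MTT (5 mg/mL solution) added for 4 h and formazan dissolved in DMSO. Absorbance read at 570 nm, and IC50 derived from the curves. Tumor lines were grown in RPMI 1640; HUVEC, HaCaT and LO2 were grown in DMEM, each with 10% FBS at 37 °C and 5% CO2.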

HT-29 = assay: Cytotoxicity against human HT-29 cells incubated for 72 hrs by MTT assay; assay type: functional, cell-based; conditions: HT-29, 72 h; in short: as §1
NCI-H460 [2] = assay: Cytotoxicity against human NCI-H460 cells incubated for 72 hrs by MTT assay; assay type: functional, cell-based; conditions: NCI-H460, 72 h; in short: as §1
NCI-H1975 [3] = assay: Cytotoxicity against human NCI-H1975 cells incubated for 72 hrs by MTT assay; assay type: functional, cell-based; conditions: NCI-H1975, 72 h; in short: as §1
[4] = Cytotoxicity against HUVEC incubated for 72 hrs by MTT assay; assay type: toxicity, cell-based; conditions: human, HUVEC cells; in short: as §1
[5] = Cytotoxicity against human L02 cells incubated for 72 hrs by MTT assay; assay type: toxicity, cell-based; in short: as §1
NCI-H1975 [6] = assay: Cytotoxicity against Glut1 knocked down human NCI-H1975 cells transfected with KD1 assessed as decrease in cell viability incubated for 72 hrs by MTT assay; assay type: functional, cell-based; conditions: NCI-H1975, 72 h
In short: (§2)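 Stable Glut-1 knockdown (KD1, KD2, vector KD V) or overexpression (OE, vector OE V) NCI-H1975 cells made by 12 h lentiviral infection, 72 h culture, then 14 days puromycin selection; Glut-1 confirmed by Western blot. Cells seeded at 4000/well overnight, dosed over a concentration range or DMSO for 72 h. MTT read at 570 nm; IC50 from ≥3 replicates.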

NCI-H1975 [7] = assay: Cytotoxicity against Glut1 knocked down human NCI-H1975 cells transfected with KD2 assessed as decrease in cell viability incubated for 72 hrs by MTT assay; assay type: functional, cell-based; conditions: NCI-H1975, 72 h; in short: as §2
NCI-H1975 [8] = assay: Cytotoxicity against human NCI-H1975 cells transfected with OE V overexpressing Glut1assessed as decrease in cell viability incubated for 72 hrs by MTT assay; assay type: functional, cell-based; conditions: NCI-H1975, 72 h; in short: as §2
NCI-H1975 [9] = assay: Cytotoxicity against human NCI-H1975 cells transfected with OE overexpressing Glut1assessed as decrease in cell viability incubated for 72 hrs by MTT assay; assay type: functional, cell-based; conditions: NCI-H1975, 72 h; in short: as §2
[10] = Cytotoxicity against HUVEC transfected with OE overexpressing Glut1assessed as decrease in cell viability incubated for 72 hrs by MTT assay; assay type: toxicity, cell-based; conditions: human, HUVEC cells transfected with OE overexpressing Glut1
In short: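 HUVEC kept in DMEM with 10% FBS, made to overexpress Glut-1 (OE) or carry vector (OE V) by lentiviral infection and puromycin selection for 14 days, with Western blot check. Seeded at 4000 cells/well, treated over a concentration range or DMSO for 72 h, then MTT at 570 nm. IC50 taken from at least three replicates.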

NCI-H460 [11] = assay: Down regulation of RNA polymerase II in human NCI-H460 cells measured after 48 hrs by Western blotting analysis; assay type: functional, cell-based
In short: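 NCI-H460 cells treated for 48 h, harvested by trypsinization and lysed on ice in NP-40 buffer (50 mmol/L Tris pH 8.0, 150 mmol/L NaCl, 1% NP-40). Protein quantified by BCA and resolved by SDS-PAGE. Blots probed for RNA Pol II (1:1000), with GAPDH as loading control, and detected by chemiluminescence.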

NCI-H460 [12] = assay: Induction of apoptosis in human NCI-H460 cells assessed as viable cells at 1 uM measured after 48 hrs by Annexin V-FITC/PI staining method (reference value: 86.7%); assay type: functional; conditions: read-out: Activity
NCI-H460 [13] = assay: Induction of apoptosis in human NCI-H460 cells assessed as necrotic cells at 20 uM measured after 48 hrs by Annexin V-FITC/PI staining method (reference value: 1.62%); assay type: functional
NCI-H460 [14] = assay: Induction of apoptosis in human NCI-H460 cells assessed as viable cells at 50 uM measured after 48 hrs by Annexin V-FITC/PI staining method (reference value: 86.7%); assay type: functional; conditions: read-out: Activity
[15] = Stability in mouse serum assessed as unchanged fraction measured after 72 hrs by HPLC analysis relative to control; assay type: ADME, cell-free; conditions: read-out: Stability
In short: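 15 µM test agent incubated with human or mouse serum at 37 °C for 0, 0.5, 1, 8, 12, 18, 60 and 72 h. Samples stored at −80 °C, protein precipitated with 200 µL methanol, vortexed and sonicated 5 min. Intact agent and released triptolide measured by HPLC at 220 nm, in duplicate.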

[16] = AUC (0 to 3 hrs) in NCI-H1975 tumor bearing nude mouse model serum at 1 mg/kg, iv; assay type: ADME, organism-based; set-up: time < 3 hr, dose 1 mg/kg, route iv
[17] = Half life in NCI-H1975 tumor bearing nude mouse model serum at 1 mg/kg, iv; assay type: ADME, organism-based
[18] = Drug distribution in NCI-H1975 tumor bearing nude mouse model assessed as tumor to liver ratio of triptolide metabolite at 2 mg/kg, iv by LC-MS analysis; assay type: ADME, organism-based; conditions: in vivo
In short: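 NCI-H1975 xenograft mice, tumors about 500 mm3, 3 per group, fasted 12 h with water available. Given 2 mg/kg iv and sacrificed 1 h later. Heart, liver, lung, kidney and tumor weighed and flash-frozen. 1.0 g tissue homogenized in 2.0 mL saline, methanol-precipitated, reconstituted. Parent, triptolide succinate and triptolide measured by LC-MS; tumor/organ ratios calculated.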

[19] = Toxicity in BALB/c nude mouse xenografted with human NCI-H1975 cells assessed as irregular spermatogenic tubules at 2 mg/kg administered ip, qd for 2 weeks; conditions: in vivo, 336 h
[20] = Toxicity in BALB/c nude mouse xenografted with human NCI-H1975 cells assessed as reduction of cytoplasmic nuclei at 2 mg/kg administered ip, qd for 2 weeks; conditions: in vivo, 336 h
[21] = Toxicity in BALB/c nude mouse xenografted with human NCI-H1975 cells assessed as morphological change in lung at 1 to 2 mg/kg administered ip, qd for 2 weeks; conditions: in vivo, 336 h
[22] = Toxicity in BALB/c nude mouse xenografted with human NCI-H1975 cells assessed as reduction of cytoplasmic vacuoles at 2 mg/kg administered ip, qd for 2 weeks; conditions: in vivo, 336 h
[23] = Toxicity in BALB/c nude mouse xenografted with human NCI-H1975 cells assessed as degeneration of inter tube connective tissue at 2 mg/kg administered ip, qd for 2 weeks; conditions: in vivo, 336 h
[24] = Toxicity in BALB/c nude mouse xenografted with human NCI-H1975 cells assessed as loss of body weight at 1 to 2 mg/kg administered ip, qd for 2 weeks measured every 3 days; conditions: in vivo, 336 h

Compound `CC(C)[C@]12O[C@H]1[C@@H]1O[C@]13[C@]1(O[C@H]1C[C@H]1C4=C(CC[C@@]13C)C(=O)OC4)[C@@H]2OC(=O)CCC(=O)O[C@H]1C(O)O[C@H](CO)[C@@H](O)[C@@H]1O` (stereo partly specified) has a logD [1] of -0.347, an IC50 (SW-620) of 1720 nM and an IC50 (HT-29) of 2190 nM. The IC50 (NCI-H460 [2]) was 870 nM, the IC50 (NCI-H1975 [3]) was 2040 nM and the IC50 at 72 h [4] was 8550 nM. For the same compound, the IC50 at 72 h [5] was 1320 nM, the IC50 (NCI-H1975 [6]) was 7010 nM and the IC50 (NCI-H1975 [7]) was 11600 nM. For the same compound, the IC50 (NCI-H1975 [8]) was 5270 nM, the IC50 (NCI-H1975 [9]) was 2440 nM and the IC50 at 72 h [10] was 3170 nM. For the same compound, the Activity (NCI-H460 [11]) was “Active”, the viability at 1 µM (NCI-H460 [12]) was 84.6% and the Activity (NCI-H460 [13]) was 4.89%. The viability at 50 µM (NCI-H460 [14]) was 22.7%, the remaining at 72 h [15] was 66% and the AUC(0-t) at 3 h [16] was 83.6 µM·h. For the same compound, the half-life [17] was 19.2 min, the Ratio [18] was 9.3 and the Activity [19] was “Toxic”. The Activity [20] was “Toxic”, the Activity [21] was “Non-Toxic” and the Activity [22] was “Toxic”. For the same compound, the Activity [23] was “Toxic” and the Activity [24] was “Non-Toxic”.
